Sampled rows, rich in hits. Any-hit rate of the full collection: about 3.7%.
NPY1 pot ag: human NPY-Y1 potentiation or agonism, primary screen; activation, % at 3.6 µM; actives 0.37% (n = 220,000); P25929; AID 1304; NPY-Y1 expressing cells, potentiator/agonist activation; in the data active = activation above about 33%, passing the limit was not always enough;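 note: cells stimulated with NPY at EC10 then isoproterenol at EC100; 0% = low agonist plus stimulus and 100% = saturating agonist plus stimulus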
NPY2 pot ag: human NPY-Y2 potentiation or agonism, primary screen. AID 1359. activation, % at 3.6 µM. actives 0.45% (n = 220,000). cells expressing NPY-Y2, potentiator/agonist read-out; in the data active = activation above about 27%;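 note: cells stimulated with NPY near EC25 plus isoproterenol at EC100; 0% = vehicle plus submaximal agonist and 100% = vehicle plus saturating agonist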
NPY Y2 blocker: blocks the human neuropeptide Y Y2 receptor. NPY-Y2 expressing cells, antagonist mode. actives 0.99% (n = 140,000). inhibition, % at 2.7 µM. P49146;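 note: 0% = vehicle with agonist challenge and 100% = reference antagonist with challenge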
Cl transport mod: KCC2 (human) Cl- transport modulation; KCC2 cells, thallium flux FluoZin-2 fluorescence; B-score of Tl+ flux slope (higher = more flux/activation; lower = inhibition) at 10 µM; actives 2.2% (n = 190,000);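 active = thallium flux slope and its plate-corrected score both differing from the plate sample mean at a set confidence after two filtering rounds, in either direction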;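 note: slope of fluorescence scaled to starting intensity during 10 to 20 s after thallium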
NPY Y1 blocker: blocks the human neuropeptide Y Y1 receptor; P25929; HEK293-CNG Y1 cells, membrane potential fluorescence; NPY at EC95, then isoproterenol; inhibition, % at 3.6 µM; actives 1% (n = 200,000);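 active = inhibition above the campaign mean inhibition of all tested compounds plus 3 SD, cut at about 20% in these data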;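 note: 0% = DMSO wells given NPY plus isoproterenol and 100% = isoproterenol alone without NPY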
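System: HEK293 cells with Y1 receptor plus CNG channel / Probe or stimulus: NPY 25 nM then isoproterenol 1 µM plus Ro 20-1724 25 µM / Compound: one concentration, 3.6 µM, in 0.4% DMSO / Schedule: compound incubation 1 h at room temperature, readout 45 min post-stimulation / Measured by: membrane potential fluorescence / Read-out: % inhibition of NPY effect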
Furin inh: human furin inhibition | inhibition, % at 20 µM or 30 µM | actives 0.061% (n = 220,000) | purified furin, fluorogenic substrate cleavage | P09958 | AID 463115; in the data active = inhibition above about 25%
Target sequence (P09958 108-714 limits assumed): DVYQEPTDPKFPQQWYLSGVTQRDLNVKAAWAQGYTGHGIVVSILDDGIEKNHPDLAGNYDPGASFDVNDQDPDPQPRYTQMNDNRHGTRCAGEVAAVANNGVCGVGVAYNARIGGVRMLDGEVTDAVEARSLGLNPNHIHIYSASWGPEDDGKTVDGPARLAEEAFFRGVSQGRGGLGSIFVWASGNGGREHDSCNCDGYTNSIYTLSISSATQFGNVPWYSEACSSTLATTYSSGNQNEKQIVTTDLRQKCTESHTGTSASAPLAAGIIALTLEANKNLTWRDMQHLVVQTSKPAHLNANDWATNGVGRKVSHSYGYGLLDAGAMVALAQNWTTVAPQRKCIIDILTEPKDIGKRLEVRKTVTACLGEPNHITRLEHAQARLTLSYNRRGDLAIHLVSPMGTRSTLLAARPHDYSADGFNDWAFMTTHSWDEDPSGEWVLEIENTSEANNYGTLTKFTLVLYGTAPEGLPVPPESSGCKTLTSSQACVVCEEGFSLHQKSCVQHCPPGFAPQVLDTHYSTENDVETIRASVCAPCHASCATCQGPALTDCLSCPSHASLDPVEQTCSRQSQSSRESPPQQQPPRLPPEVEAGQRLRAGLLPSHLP
NPY-Y1 ant conf: human NPY-Y1 antagonism, confirmation; HEK293-CNG NPY-Y1, membrane potential fluorescence, cAMP; NPY challenge against isoproterenol-raised cAMP; shares compounds with NPY Y1 blocker; inhibition, % at 3.6 µM; AID 1254; actives 21% (n = 1,200); in the data active = inhibition above about 20%;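 note: 0% = vehicle with agonist plus stimulus and 100% = stimulus alone without agonist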
NPY-Y2 antag ct: antagonizes human NPY-Y2, counter-screen to NPY-Y1 antagonists; shares compounds with NPY Y1 blocker; HEK293 NPY-Y2 CNG membrane potential fluorescence, antagonism; cells given NPY, then isoproterenol; inhibition, % at 3.6 µM; actives 28% (n = 1,200); AID 1255;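 note: 0% = DMSO with agonist challenge and 100% = reference antagonist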
NPY-Y1 pot conf: confirmation of human NPY-Y1 receptor potentiators or agonists; actives 20% (n = 280); shares compounds with NPY1 pot ag; cell-based NPY-Y1 potentiator/agonist assay; activation, % at 3.6 µM; in the data active = activation above about 45%;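 note: cells challenged with NPY at its EC10 plus isoproterenol stimulus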
NPY-Y2 counter: potentiates or activates NPY-Y2, counter-screen for NPY-Y1 hits. shares compounds with NPY1 pot ag. HEK293-CNG cells, membrane-potential fluorescence (FLIPR), 1536-well. activation, % at 3.6 µM. actives 20% (n = 280); in the data active = activation above about 33%
NPY-Y1 ag: human NPY-Y1 agonism as potentiator counter-screen | activation, % at 3.6 µM | shares compounds with NPY1 pot ag | HEK293 Y1-CNGC, membrane potential fluorescence, agonist mode | actives 50% (n = 280);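 active = percent activation above the mean of DMSO-only control wells plus 3 SD of those wells, cut at about 18% in these data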;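 note: cells challenged with isoproterenol plus Ro 20-1724 with no NPY in test wells; Y1 agonism lowers isoproterenol-driven cAMP and reduces probe fluorescence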
NPY-Y2 ag: activates human NPY-Y2, counter-screen for NPY-Y1 hits; shares compounds with NPY1 pot ag; HEK293 Y2-CNGC, membrane potential fluorescence, agonist mode; activation, % at 3.6 µM; actives 67% (n = 280); AID 1698;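 active = activation above the solvent-only control wells' mean plus 3 SD, cut at about 11% in these data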;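 note: 0% = DMSO with isoproterenol and 100% = 40 nM NPY maximal response; agonism lowers cAMP so well fluorescence drops in active wells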
CNGC inh 2: CNG channel inhibition, counter-screen for NPY-Y1 potentiators; actives 42% (n = 280); AID 1704; inhibition, % at 3.6 µM; shares compounds with NPY1 pot ag; HEK293-CNG parental, isoproterenol cAMP, membrane potential fluorescence;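 active = inhibition above the mean of stimulated solvent-only control wells plus 3 SD, cut at about 22% in these data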;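 note: 0% = isoproterenol-stimulated DMSO wells and 100% = unstimulated DMSO wells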
NPY-Y2 confirm: confirmation of human NPY-Y2 receptor potentiators or agonists; shares compounds with NPY2 pot ag; cell-based NPY-Y2 potentiator/agonist assay; activation, % at 3.6 µM; actives 20% (n = 450); in the data active = activation above about 33%
NPY-Y1 counter: counter-screen for NPY-Y2 potentiators or agonists: NPY-Y1 potentiators or agonists; shares compounds with NPY2 pot ag; Y1 HEK293-CNG cells, membrane potential fluorescence; activation, % at 3.6 µM; actives 20% (n = 450); in the data active = activation above about 45%;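 note: cells stimulated with submaximal NPY then isoproterenol with phosphodiesterase inhibitor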
NPY-Y1 ag 2: activates human NPY-Y1, counter-screen for NPY-Y2 potentiators; HEK293 Y1-CNGC, membrane potential fluorescence, agonism; AID 1702; activation, % at 3.6 µM; actives 37% (n = 450); shares compounds with NPY2 pot ag;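 active = activation above the mean of DMSO-only control wells plus 3 SD, cut at about 18% in these data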;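 note: cells stimulated with 1 µM isoproterenol plus the PDE inhibitor Ro 20-1724; 0% = isoproterenol with DMSO and no NPY and 100% = 40 nM NPY; Y1 agonists lower the membrane potential dye signal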
CNGC inh: counter-screen for NPY-Y2 potentiators: inhibitors of CNG channel activity; shares compounds with NPY2 pot ag; HEK293-CNG parental, isoproterenol cAMP, membrane potential fluorescence; actives 32% (n = 450); AID 1703; inhibition, % at 3.6 µM;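 active = inhibition above the control-well mean plus 3 SD of those wells, cut at about 22% in these data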;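 note: 0% = DMSO with isoproterenol and 100% = DMSO without isoproterenol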
NPY-Y2 ag 2: NPY-Y2 agonism, counter-screen for Y2 potentiators; activation, % at 3.6 µM; HEK293 Y2/CNGC cells, membrane potential fluorescence, agonist mode; shares compounds with NPY2 pot ag; actives 56% (n = 450); AID 1710;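 active = activation above the mean of solvent-only control wells plus 3 SD, cut at about 10% in these data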;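 note: cells stimulated by isoproterenol with no NPY added so direct agonism is tested; 0% = DMSO with isoproterenol alone and 100% = NPY at EC100 plus isoproterenol; agonism lowers probe fluorescence through less cAMP and CNG channel opening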
* = called active by the depositor; x = not tested or not shown. Cut-off read from the data, not from the text of the source, unless noted: active = inhibition above about 17%; inactive = the rest.

SMILES	NPY1 pot ag	NPY2 pot ag	NPY Y2 blocker	Cl transport mod	NPY Y1 blocker	Furin inh	NPY-Y1 ant conf	NPY-Y2 antag ct	others
CN(C)CCCN=Cc1c(O)n(CCc2ccccc2)c(=O)[nH]c1=O	15	3	0	x	1	-23	x	x
CN1CCN(c2cccc3c2C(=O)c2ccccc2C3=O)CC1	23	33*	-2	-0.28	-5	-7	x	x	NPY-Y2 confirm=29;NPY-Y1 counter=33;NPY-Y1 ag 2=18*;CNGC inh=24*;NPY-Y2 ag 2=33*
CC1(C)CC(=O)C(C=NCCN2CCN(C(=O)Cc3ccc(F)cc3)CC2)=C(O)C1	7	8	5	-0.67	-6	-10	x	x
CCNC(=O)NC(=O)C(C)OC(=O)c1c(C)nn(Cc2ccccc2Cl)c1Cl (configuration not stated)	10	8	5	-0.1	6	-12	x	x
O=C(c1ccco1)c1cn(Cc2ccc(Cl)cc2)c2ccccc12	-64	-26	17	-1.4	33*	-18	20*	15
CCC(=NCc1ccc(F)cc1)c1c(O)n(C)c(=O)n(C)c1=O	37*	0	3	0.32	4	-23	x	x	NPY-Y1 pot conf=-22;NPY-Y2 counter=-13;NPY-Y1 ag=-24;NPY-Y2 ag=-9;CNGC inh 2=-16
CN1CCN(c2ccccc2N)CC1	16	-6	0	1	5	-6	x	x
CCNC(=O)[C@H]1O[C@@H](n2cnc3c(N)ncnc32)[C@H](O)[C@@H]1O	-21	-53	x	-1.4	145*	x	118*	105*
COP(=O)(CC(=O)O)c1ccccc1 (configuration not stated)	26	6	0	x	2	-24	x	x
CCN(CC)c1ccc(N=Cc2c(O)n(CCc3ccc(OC)c(OC)c3)c(=O)[nH]c2=O)cc1	-2	-5	1	-0.35	6	24	x	x
COC(=O)[C@@H]1C[C@@]1(C)[C@@H](NP(=O)(c1ccccc1)c1ccccc1)c1ccccc1	-14	0	17	-0.17	30*	-20	18	10
CNCC(O)c1cccc(OC(=O)c2ccccc2C)c1 (configuration not stated)	-30	7	9	0.031	22*	-2	3	6
O=c1[nH]c(=O)n(CCc2ccccc2)c(O)c1C=NC1CC1	-7	73*	x	-0.41	x	-24	x	x	NPY-Y2 confirm=-1;NPY-Y1 counter=0;NPY-Y1 ag 2=-3;CNGC inh=3;NPY-Y2 ag 2=-3
O=C(N=Nc1c(O)[nH]c(=O)[nH]c1=O)C1COc2cc3ccccc3cc2O1 (configuration not stated)	-13	-12	x	x	25*	-33	9	8
COc1ccc(OC)c(-n2c(O)c(C=Nc3c(C)n(C)n(-c4ccccc4)c3=O)c(=O)[nH]c2=S)c1	-4	-14	x	x	x	8	x	x
CC(=O)N1N=C2C3CCN(CC3)C2C1c1ccc(Br)cc1 (configuration not stated)	-2	-5	x	0.99	x	-20	x	x
O=C(Nc1ccncc1)c1cccn(Cc2ccccc2)c1=O	20	34*	x	-0.13	-4	-118	x	x	NPY-Y2 confirm=2;NPY-Y1 counter=-33;NPY-Y1 ag 2=-25;CNGC inh=-15;NPY-Y2 ag 2=-10
C=CCNC(=S)Nc1ccc(OC(=O)Nc2ccc(Cl)c(Cl)c2)cc1	12	83*	x	0.12	x	-6	x	x	NPY-Y2 confirm=10;NPY-Y1 counter=7;NPY-Y1 ag 2=2;CNGC inh=9;NPY-Y2 ag 2=10
O=[N+]([O-])c1ccc(N2CCOCC2)c2ccncc12	8	-14	x	-0.073	3	3	x	x
Cc1ccc2c(c1)C1CN(C)CCC1N2C(=O)c1cn(-c2ccccc2)nc1-c1ccccc1 (configuration not stated)	-36	-18	x	-0.42	70*	-24	20	25*
Cc1ccc(NC2=NCCCS2)c(C)c1C	6	-1	1	0.092	-7	-13	x	x
NC(=O)c1ccc(N=Nc2c(O)[nH]c(=O)[nH]c2=O)cc1	-21	8	-1	0.44	-3	-9	x	x
Cc1ccc2c(c1)C1CN(C)CCC1N2C(=O)c1cccnc1Cl (configuration not stated)	15	-2	x	x	x	-29	x	x

From PubChem
